Screening data from PubChem.
Compounds with a hit are over-represented: about 4.9% of the library has one in this group of screens.
NPY-Y1 antag: blocks the human neuropeptide Y Y1 receptor. HEK293-CNG Y1 cells, membrane potential fluorescence; NPY at EC95, then isoproterenol. inhibition, % at 3.6 µM. 1% of 200,000 active. AID 1040;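 active = inhibition above the campaign mean inhibition of all tested compounds plus 3 SD, cut at about 20% in these data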
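System: HEK293 cells with Y1 receptor plus CNG channel / Probe or stimulus: NPY 25 nM then isoproterenol 1 µM plus Ro 20-1724 25 µM / Compound: one concentration, 3.6 µM, in 0.4% DMSO / Schedule: compound incubation 1 h at room temperature, readout 45 min post-stimulation / Measured by: membrane potential fluorescence / Read-out: % inhibition of NPY effect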
RAM inhibit: yeast RAM network inhibition. inhibition, % at 50 µM. AID 868. S. cerevisiae dse1pr::URA3 reporter, 5-FOA growth OD615, 2 d; analog-sensitive cbk1-as2 kinase mutant strain. 1.8% of 190,000 active;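 active = inhibition above a set limit, 3 SD over mean compound inhibition, cut at about 8.4% in these data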;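 also: inhibition rescues growth on 5-FOA so higher OD means more RAM inhibition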
WT yeast gro inh: growth inhibition of WT yeast, mitochondrial fusion screen | mitochondrial fusion phenotypic screen, WT strain | 2.1% of 190,000 active | AID 1362 | inhibition, % at 10 µM; in the data active = inhibition above about 58%; tested in S. cerevisiae
NPY2 pot ag: potentiates or activates human NPY-Y2 receptor; P49146; cells expressing NPY-Y2, potentiator/agonist read-out; activation, % at 3.6 µM; 0.45% of 220,000 active; in the data active = activation above about 27%;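 also: cells stimulated with NPY near EC25 plus isoproterenol at EC100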
Target sequence (P49146 whole entry, looked up): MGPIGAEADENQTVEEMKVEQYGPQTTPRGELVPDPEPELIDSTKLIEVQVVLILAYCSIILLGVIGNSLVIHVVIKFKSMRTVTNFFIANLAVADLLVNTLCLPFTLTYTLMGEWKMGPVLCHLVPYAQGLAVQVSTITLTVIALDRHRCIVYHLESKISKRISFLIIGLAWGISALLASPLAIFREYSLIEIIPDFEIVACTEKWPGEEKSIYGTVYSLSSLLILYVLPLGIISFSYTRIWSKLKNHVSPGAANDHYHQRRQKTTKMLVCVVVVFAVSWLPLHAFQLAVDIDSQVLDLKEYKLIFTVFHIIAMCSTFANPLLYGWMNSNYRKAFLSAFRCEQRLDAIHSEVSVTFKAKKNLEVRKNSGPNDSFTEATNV
NPY-Y1 PAM-ag: potentiators or agonists of human neuropeptide Y receptor Y1; P25929; NPY-Y1 expressing cells, potentiator/agonist activation; activation, % at 3.6 µM; 0.37% of 220,000 active; in the data active = activation above about 33%, passing the limit was not always enough;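 also: cells stimulated with NPY at EC10 then isoproterenol at EC100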
NPY Y2 blocker: NPY-Y2 (human) receptor antagonism. P49146. NPY-Y2 expressing cells, antagonist mode. inhibition, % at 2.7 µM. 0.99% of 140,000 active; in the data active = inhibition above about 17%
Large screens that a line does not name were inactive.

CCOC(=O)c1c(NC(=S)Nc2ccccc2)sc(C)c1C	RAM inhibit 9.6
COc1ccc(/C=C(\C#N)C(=O)N=CN(C)C)cc1	none (no result: NPY Y2 blocker)
COc1ccc(/C=C/C(=O)Oc2cccc(/C=N/NC(=O)Cc3ccc(Br)cc3)c2)cc1	none (no result: NPY-Y1 antag, RAM inhibit, WT yeast gro inh, NPY Y2 blocker)
Nc1nc(COc2ccccc2)cs1	none
OCCC1CN(Cc2ccccn2)CCN1C1CCCC1 (configuration not stated)	none (no result: NPY Y2 blocker)
Cc1ccc(NC2c3ncccc3C(=O)N2Cc2ccc(F)cc2)cc1 (configuration not stated)	none
CCOC(=O)C1(Cc2cccc(OC)c2)CCN(Cc2cccc3c2OCO3)CC1	NPY-Y1 antag 21 (no result: NPY Y2 blocker)
Cc1cc(NC(=O)CCC(=O)N(Cc2cccs2)C(C(=O)NC2CCCC2)c2ccccc2)no1 (configuration not stated)	none
Cc1ccccc1N=Nc1c(C)[nH]n(-c2ccccc2)c1=O	none (no result: NPY Y2 blocker)
Cc1ccc(NC(=O)NCC2CCN(Cc3cccc(Cl)c3)CC2)cc1Cl	WT yeast gro inh 82 (no result: NPY Y2 blocker)
CCOC(=O)c1c(NC(=O)CSc2nc3ccccc3s2)sc(C)c1C	RAM inhibit 11
CC1=C(C#N)C(NC(=O)c2ccc(C)cc2)(C(F)(F)F)C(=O)N1 (configuration not stated)	WT yeast gro inh 77
O=C(NC1CCCCC1)C(c1cccs1)N(C(=O)c1ccccn1)c1ccccc1 (configuration not stated)	RAM inhibit 9.5
Cc1ccc(N2C(=O)CS/C2=C(\C(Cl)=C(Cl)Cl)[N+](=O)[O-])cc1	none
Cc1ccc2nc(-c3ccccc3)c(-c3ccccc3)nc2c1	WT yeast gro inh 65 (no result: NPY Y2 blocker)
CC(=O)OCCNc1cc(SCc2ccco2)c2nonc2c1[N+](=O)[O-]	RAM inhibit 9.5
O=C1c2cccc3cccc(c23)C(=O)N1Cc1cccnc1	none (no result: NPY-Y1 antag, RAM inhibit, WT yeast gro inh, NPY Y2 blocker)
CCCCCCCCOC(=O)CCn1[nH]c(=O)c2ccccc2c1=O	WT yeast gro inh 80
COc1cc(OC)c(-c2noc(C(=O)OC(C)(C)C)c2C(=O)OC(C)(C)C)c(OC)c1	none
Cc1c(C(=O)Oc2cccc3cccnc23)oc2ccccc12	none (no result: NPY Y2 blocker)
O=C(NC(=S)N1CCN(c2c(Cl)cccc2[N+](=O)[O-])CC1)c1cccs1	WT yeast gro inh 78
COc1cccc(OC)c1C(=O)NC(C)C12CC3CC(CC(C3)C1)C2 (configuration not stated)	WT yeast gro inh 62
CCOC(=O)c1c(NC(=O)CN(CC)CC)sc2c1CCC2	none
Cc1cc(C)n2nc(C(=O)N/N=C/c3ccccc3C)nc2n1	none (no result: NPY-Y1 antag, RAM inhibit, WT yeast gro inh, NPY Y2 blocker)
Cc1ccc(NC(=O)c2ccccc2NS(=O)(=O)c2ccc(F)cc2)cc1S(=O)(=O)N1CCCCC1	RAM inhibit 8.9
Cc1ccc(C2CCN(C(=O)Nc3ccccc3)C2)cc1 (configuration not stated)	none
CC(CNCc1ccc2c(c1)OCO2)NCc1ccc2c(c1)OCO2 (configuration not stated)	NPY-Y1 antag 24, NPY Y2 blocker 19
COc1cccc(S(=O)(=O)c2nc(C)c3c(n2)CCC3)c1	none (no result: NPY Y2 blocker)
S=C(Nc1ccc(Oc2ccccc2)cc1)NC1CCCCCC1	RAM inhibit 10.5, WT yeast gro inh 69.1
CCOC(=O)c1cnc(SC)nc1Sc1ccccc1Cl	WT yeast gro inh 67
C=CCn1c(CCNC(=O)c2cccs2)nnc1SCC(=O)Nc1cccc(C(C)=O)c1	none
CCc1ccc(-c2nc(CN3CCC(C(=O)NCc4ccccc4OC)CC3)c(C)o2)cc1	NPY-Y1 antag 21, NPY Y2 blocker 18
Cc1ccc(Nc2cc(C)nc(NCc3ccccc3)n2)cc1	none
NC1=NC(=O)/C(=C/c2cn(CCC(=O)O)nc2-c2ccc(F)cc2)S1	none
COc1ccccc1-c1ccc(SCc2cccc(C)c2)nn1	WT yeast gro inh 67.8 (no result: NPY Y2 blocker)
CC(=O)N(C)c1ccc(OCC(O)Cn2c3ccc(Cl)cc3c3cc(Cl)ccc32)cc1 (configuration not stated)	WT yeast gro inh 77
CCc1ccccc1N(CC)C(=O)CCc1nc(-c2ccc(C)cc2)no1	WT yeast gro inh 72
COC(=O)c1c(NC(=O)CN2CCC3(O)CCCCC3C2c2ccc(F)cc2)sc(C)c1C (configuration not stated)	WT yeast gro inh 59
COc1ccccc1CNC(=O)c1ccc(-c2ccccc2C(F)(F)F)o1	WT yeast gro inh 64
CN1C(=S)SC(C)(C)C1(C)NO (configuration not stated)	WT yeast gro inh 65
Cc1cccc(NC(=O)c2ccc(N3CCCCC3)c([N+](=O)[O-])c2)n1	WT yeast gro inh 78
CC(C)CSc1ccc(S(=O)(=O)NCC(=O)O)cc1[N+](=O)[O-]	none (no result: NPY Y2 blocker)
Oc1ccc(N=Nc2nc(-c3ccccc3)c(-c3ccccc3)[nH]2)cc1	RAM inhibit 8.8, WT yeast gro inh 92
Cc1noc(C(=O)NC2CCCCC2)c1Cl	none (no result: NPY-Y1 antag, RAM inhibit, WT yeast gro inh, NPY Y2 blocker)
O=c1c2c(nc3n1CCCCC3)-c1ccccc1CC21CCCCC1	RAM inhibit 9.9, WT yeast gro inh 78
Cc1cc(Nc2ccccc2)nc2cc(O)ccc12	WT yeast gro inh 62
Cc1ccsc1/C=N/Nc1nc(=O)[nH]nc1C	WT yeast gro inh 70 (no result: NPY Y2 blocker)
CCCCCCCCCCn1c2c(c(=N)c3c1CCC3)CCC2	NPY-Y1 antag 92.4, NPY Y2 blocker 51.2
Cn1cc(C(=O)c2ccc(Cl)cc2Cl)cc1C(=O)O	WT yeast gro inh 92
O=C(Nc1cccc(S(=O)(=O)NC2=NCCCCC2)c1)c1cc(-c2ccccc2Cl)nc2ccccc12	RAM inhibit 11.2
CCCc1nc(SCC(=O)N2CCC(Cc3ccccc3)CC2)c2c(=O)n(C)c(=O)n(C)c2n1	WT yeast gro inh 81
O=C(Cn1nc(CNc2ccc(Cl)cc2)[n+]2c1CCCCC2)c1ccccc1	none
CCOc1ccccc1NC(C)C(=O)Nc1cc(C(F)(F)F)ccc1N1CCOCC1 (configuration not stated)	WT yeast gro inh 69
O=C(Nc1ccc(Cl)cc1)/C(=C/c1ccc([N+](=O)[O-])cc1)c1nc2ccccc2s1	none (no result: NPY Y2 blocker)
Cc1ccc(-n2nnnc2SCC(=O)N2CCc3ccccc3C2)cc1	none
COc1ccc(CCN(/C=C2\Sc3ccccc3C2=O)C(C)=O)cc1OC	none (no result: NPY-Y1 antag, RAM inhibit, WT yeast gro inh, NPY Y2 blocker)
COc1ccc(/C=C2\CN(Cc3ccccc3)C/C(=C\c3ccc(OC)cc3)C2=O)cc1	RAM inhibit 11
CCn1ncc(Br)c1C(=O)Nc1sc2c(c1C(=O)OC)CCC2	none (no result: RAM inhibit, WT yeast gro inh)
Cn1c(=O)[nH]c(=O)c2c1nc(N1CCCCC1)n2CCSc1ncccn1	none (no result: NPY-Y1 antag, RAM inhibit, NPY2 pot ag, NPY-Y1 PAM-ag, NPY Y2 blocker)
CCOC(=O)c1sc2nc(CSc3ccccc3)nc(N3CCCN(C)CC3)c2c1C	WT yeast gro inh 93 (no result: NPY Y2 blocker)
O=C(C1CC1)N(Cc1nc2ccccc2c(=O)[nH]1)Cc1cccs1	none (no result: NPY-Y1 antag, RAM inhibit, WT yeast gro inh, NPY Y2 blocker)
COc1ccc(S(=O)(=O)N2CCC(N3CCN(Cc4ccccc4)CC3)CC2)cc1	none (no result: NPY Y2 blocker)
Fc1ccccc1C1c2cccn2CCN1C(=S)Nc1cccc(Br)c1 (configuration not stated)	WT yeast gro inh 59 (no result: NPY Y2 blocker)
COc1ccccc1CNC(=S)Nc1cc(C)ccc1C	WT yeast gro inh 66 (no result: NPY Y2 blocker)
